Assays:
[1] = biological target: Alpha-galactosidase (Coffea arabica) (UniProt Q42656); test: Inhibition of coffee bean alpha-galactosidase at 1000 uM by spectrophotometry
Method in brief: (§1)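 Commercial enzymes (P. decumbens alpha-L-rhamnosidase at pH 4.5, bovine epididymis alpha-L-fucosidase at pH 5.5, coffee bean alpha-galactosidase at pH 6.5) were incubated with 2 mM p-nitrophenyl glycoside in a 1 mL reaction. The reaction was stopped with 2 mL of 400 mM Na2CO3 and p-nitrophenol was read at 400 nm.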

Rattus norvegicus [2] = species on record: Rattus norvegicus; test: Inhibition of rat epididymis alpha-mannosidase at 1000 uM by spectrophotometry
Method in brief: (§2)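 Enzyme source was rat epididymal fluid purified from epididymis, assayed at pH 5.2 with 2 mM of the relevant p-nitrophenyl glycoside in a 1 mL reaction. The reaction was stopped with 2 mL of 400 mM Na2CO3 and p-nitrophenol was measured at 400 nm.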

[3] = biological target: T1, Beta-mannosidase (Rattus norvegicus) (UniProt Q4FZV0); test: Inhibition of rat epididymis beta-mannosidase at 1000 uM by spectrophotometry
T1 sequence (whole entry): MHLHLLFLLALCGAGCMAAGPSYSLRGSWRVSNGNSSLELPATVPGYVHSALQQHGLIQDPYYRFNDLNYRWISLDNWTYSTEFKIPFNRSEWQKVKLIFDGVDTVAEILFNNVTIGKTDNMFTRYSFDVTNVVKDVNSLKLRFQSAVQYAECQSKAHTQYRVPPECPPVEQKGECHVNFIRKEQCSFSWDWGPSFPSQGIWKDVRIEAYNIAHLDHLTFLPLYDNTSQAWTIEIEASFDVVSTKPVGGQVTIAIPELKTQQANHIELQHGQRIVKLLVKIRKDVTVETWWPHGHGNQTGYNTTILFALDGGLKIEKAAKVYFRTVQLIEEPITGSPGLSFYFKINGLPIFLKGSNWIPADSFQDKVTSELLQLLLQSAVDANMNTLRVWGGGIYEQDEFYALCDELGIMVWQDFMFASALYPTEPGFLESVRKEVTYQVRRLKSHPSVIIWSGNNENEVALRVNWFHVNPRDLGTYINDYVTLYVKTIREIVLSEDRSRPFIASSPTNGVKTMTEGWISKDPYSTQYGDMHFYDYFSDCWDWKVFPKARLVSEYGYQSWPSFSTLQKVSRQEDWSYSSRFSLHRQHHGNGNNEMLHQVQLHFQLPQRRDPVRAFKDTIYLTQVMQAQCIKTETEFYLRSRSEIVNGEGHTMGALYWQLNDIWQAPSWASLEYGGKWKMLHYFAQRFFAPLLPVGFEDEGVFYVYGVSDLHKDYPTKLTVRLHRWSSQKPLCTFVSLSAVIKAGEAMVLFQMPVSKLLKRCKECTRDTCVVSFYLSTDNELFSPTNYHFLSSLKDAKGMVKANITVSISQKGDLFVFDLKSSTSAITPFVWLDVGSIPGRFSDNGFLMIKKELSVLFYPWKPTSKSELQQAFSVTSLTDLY

Penicillium decumbens = test: Inhibition of Penicillium decumbens alpha-L-rhamnosidase at 1000 uM by spectrophotometry; method in brief: as §1
[4] = Inhibition of rice alpha-glucosidase by spectrophotometry; set-up: species or system Oryza sativa
[5] = Inhibition of yeast alpha-glucosidase by spectrophotometry; set-up: species or system Saccharomyces cerevisiae
Method in brief: (§3)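 Commercial enzyme assayed with the matching p-nitrophenyl glycoside (2 mM) in a 1 mL reaction, at pH 5.0 for the C. saccharolyticum and almond beta-glucosidases, pH 6.8 for bovine liver beta-galactosidase and pH 6.8 for yeast alpha-glucosidase. The reaction was stopped with 2 mL of 400 mM Na2CO3 and released p-nitrophenol was read at 400 nm. IC50 was determined.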

[6] = Inhibition of Caldocellum saccharolyticum beta-glucosidase by spectrophotometry; set-up: species or system Caldicellulosiruptor saccharolyticus; method in brief: as §3
[7] = Inhibition of almond beta-glucosidase by spectrophotometry; set-up: species or system Prunus dulcis; method in brief: as §3
Beta-galactosidase = biological target: T2, Beta-galactosidase (Bos taurus, UniProt Q58D55); test: Inhibition of bovine liver beta-galactosidase by spectrophotometry; method in brief: as §3
T2 sequence (Q58D55 whole entry): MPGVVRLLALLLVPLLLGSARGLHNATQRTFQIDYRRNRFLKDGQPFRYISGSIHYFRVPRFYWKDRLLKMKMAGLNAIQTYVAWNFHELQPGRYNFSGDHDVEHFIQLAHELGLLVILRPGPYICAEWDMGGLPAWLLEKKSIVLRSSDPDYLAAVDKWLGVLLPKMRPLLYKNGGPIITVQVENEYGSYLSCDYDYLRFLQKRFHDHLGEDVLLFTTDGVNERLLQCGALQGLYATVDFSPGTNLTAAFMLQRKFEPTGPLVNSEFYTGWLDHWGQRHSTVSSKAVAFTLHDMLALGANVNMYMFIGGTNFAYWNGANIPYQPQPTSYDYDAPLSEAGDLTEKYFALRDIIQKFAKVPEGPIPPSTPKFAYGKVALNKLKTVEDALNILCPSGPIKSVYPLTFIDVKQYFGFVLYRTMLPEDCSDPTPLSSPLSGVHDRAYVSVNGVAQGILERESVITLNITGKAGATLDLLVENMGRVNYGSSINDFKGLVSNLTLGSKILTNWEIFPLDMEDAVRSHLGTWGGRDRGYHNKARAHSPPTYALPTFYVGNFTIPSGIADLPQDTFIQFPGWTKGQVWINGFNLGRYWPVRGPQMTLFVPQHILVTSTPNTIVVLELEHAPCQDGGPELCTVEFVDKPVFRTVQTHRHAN

Rattus norvegicus [8] = species on record: Rattus norvegicus; test: Inhibition of rat epididymis beta-galactosidase at 1000 uM by spectrophotometry; method in brief: as §2
[9] = biological target: T3, Tissue alpha-L-fucosidase (Bos taurus) (UniProt Q2KIM0); test: Inhibition of bovine epididymis alpha-L-fucosidase at 1000 uM by spectrophotometry; method in brief: as §1
T3 sequence (whole entry): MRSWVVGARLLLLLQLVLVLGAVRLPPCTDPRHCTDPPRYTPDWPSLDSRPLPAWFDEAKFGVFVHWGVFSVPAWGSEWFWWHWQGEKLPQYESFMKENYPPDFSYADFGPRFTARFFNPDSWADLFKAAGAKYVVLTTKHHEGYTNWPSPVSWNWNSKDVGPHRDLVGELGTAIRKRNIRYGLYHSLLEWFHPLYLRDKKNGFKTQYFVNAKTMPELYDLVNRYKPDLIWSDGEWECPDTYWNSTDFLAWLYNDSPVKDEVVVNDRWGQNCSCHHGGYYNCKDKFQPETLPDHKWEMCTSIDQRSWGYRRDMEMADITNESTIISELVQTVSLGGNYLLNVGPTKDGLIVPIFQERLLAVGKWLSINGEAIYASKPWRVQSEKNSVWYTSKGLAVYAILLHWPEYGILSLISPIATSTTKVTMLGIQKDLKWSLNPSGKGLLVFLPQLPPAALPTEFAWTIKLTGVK

[10] = biological target: T4, Lysosomal acid glucosylceramidase (Homo sapiens) (UniProt P04062); test: Inhibition of human placental beta-glucocerebrosidase at 1000 uM by spectrophotometry
T4 sequence (whole entry): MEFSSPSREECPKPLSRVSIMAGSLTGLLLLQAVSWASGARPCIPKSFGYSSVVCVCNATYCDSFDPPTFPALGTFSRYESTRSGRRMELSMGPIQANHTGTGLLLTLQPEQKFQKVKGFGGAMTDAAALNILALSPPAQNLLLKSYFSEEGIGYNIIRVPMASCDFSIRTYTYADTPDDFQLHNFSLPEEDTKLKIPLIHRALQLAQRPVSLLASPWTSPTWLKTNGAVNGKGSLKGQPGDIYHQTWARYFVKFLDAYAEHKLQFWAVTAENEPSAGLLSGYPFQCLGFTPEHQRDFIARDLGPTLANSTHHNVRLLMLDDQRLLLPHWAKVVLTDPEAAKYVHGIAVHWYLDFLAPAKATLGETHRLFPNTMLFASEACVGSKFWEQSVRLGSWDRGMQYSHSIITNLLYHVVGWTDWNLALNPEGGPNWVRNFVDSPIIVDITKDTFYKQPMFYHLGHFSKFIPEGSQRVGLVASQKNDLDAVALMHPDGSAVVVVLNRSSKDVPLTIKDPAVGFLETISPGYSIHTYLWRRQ

[11] = system: maltase-glucoamylase (Rattus norvegicus); test: Inhibition of rat intestinal maltase at 1000 uM by spectrophotometry
Beta-mannosidase = biological target: T5, Beta-mannosidase (Rattus norvegicus, UniProt Q4FZV0); test: Inhibition of rat epididymis beta-mannosidase by spectrophotometry; method in brief: as §2
T5 sequence (Q4FZV0 whole entry): T1 sequence (whole entry)

Prunus dulcis = test: Inhibition of almond beta-glucosidase at 1000 uM by spectrophotometry
[12] = Inhibition of rat epididymis alpha-mannosidase by spectrophotometry
Method in brief: (§4)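 Substrate was the matching p-nitrophenyl glycoside at 2 mM. Penicillium decumbens α-L-rhamnosidase was run at pH 4.5. α-Mannosidase came from purified rat epididymal fluid and was run at pH 5.2. Reactions were stopped with 400 mM Na2CO3, and released p-nitrophenol was read at 400 nm.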

[13] = Inhibition of Penicillium decumbens alpha-L-rhamnosidase by spectrophotometry; method in brief: as §4
[14] = biological target: T6, Beta-galactosidase (Bos taurus) (UniProt Q58D55); test: Inhibition of bovine liver beta-galactosidase at 1000 uM by spectrophotometry
T6 sequence (whole entry): T2 sequence (Q58D55 whole entry)

Oryza sativa = test: Inhibition of rice alpha-glucosidase at 1000 uM by spectrophotometry
Saccharomyces cerevisiae = test: Inhibition of yeast alpha-glucosidase at 1000 uM by spectrophotometry

Sequence of Alpha-galactosidase (Coffea arabica) (Q42656 16-378 limits assumed): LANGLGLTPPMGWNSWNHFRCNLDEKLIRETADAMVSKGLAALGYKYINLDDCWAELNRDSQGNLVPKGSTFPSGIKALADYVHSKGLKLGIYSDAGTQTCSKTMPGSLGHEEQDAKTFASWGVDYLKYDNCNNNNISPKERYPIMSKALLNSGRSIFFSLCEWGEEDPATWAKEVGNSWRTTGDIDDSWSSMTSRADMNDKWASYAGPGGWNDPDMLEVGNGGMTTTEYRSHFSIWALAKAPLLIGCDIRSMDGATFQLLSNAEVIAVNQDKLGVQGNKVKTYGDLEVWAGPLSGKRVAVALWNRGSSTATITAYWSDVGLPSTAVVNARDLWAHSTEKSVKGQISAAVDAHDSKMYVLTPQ

| inhibition (Rattus norvegicus [2]) | inhibition (Penicillium decumbens) | IC50 [4] | IC50 [5] | IC50 [6] | IC50 [7] | IC50 (Beta-galactosidase) | IC50 (Beta-mannosidase) | inhibition (Prunus dulcis) | Compound | inhibition [1] | inhibition [3] | inhibition (Rattus norvegicus [8]) | inhibition [9] | inhibition [10] | inhibition [11] | IC50 [12] | IC50 [13] | inhibition [14] | inhibition (Oryza sativa) | inhibition (Saccharomyces cerevisiae) |
| --- | --- | --- | --- | --- | --- | --- | --- | --- | --- | --- | --- | --- | --- | --- | --- | --- | --- | --- | --- | --- |
| < 50% | < 50% | 210 µM | 100 µM | 700 µM | – | 260 µM | 610 µM | < 50% | CC(O)C[C@H]1N[C@H](CO)[C@@H](O)[C@@H]1O (some centres undefined) | < 50% | – | < 50% | < 50% | < 50% | – | – | – | – | – | – |
| – | – | – | – | 3.2 µM | – | 4.4 µM | – | – | OC[C@@H](O)[C@H]1N[C@H](CO)[C@@H](O)[C@@H]1O | – | – | – | – | – | – | – | – | – | – | – |
| – | – | – | – | – | 0.01 µM | – | – | – | OC[C@H]1N[C@H](C(O)CCC[C@@H]2CCC[C@]3(CCCCO3)O2)[C@@H](O)[C@@H]1O (some centres undefined) | – | – | – | – | – | – | – | – | – | – | – |

Continued, compound first:

| Compound | inhibition (Rattus norvegicus [2]) | inhibition (Penicillium decumbens) | IC50 [4] | IC50 [5] | IC50 [6] | IC50 [7] | IC50 (Beta-galactosidase) | IC50 (Beta-mannosidase) | inhibition (Prunus dulcis) | inhibition [1] | inhibition [3] | inhibition (Rattus norvegicus [8]) | inhibition [9] | inhibition [10] | inhibition [11] | IC50 [12] | IC50 [13] | inhibition [14] | inhibition (Oryza sativa) | inhibition (Saccharomyces cerevisiae) |
| --- | --- | --- | --- | --- | --- | --- | --- | --- | --- | --- | --- | --- | --- | --- | --- | --- | --- | --- | --- | --- |
| OCC(O)CC(O)[C@@H]1CC[C@@H]2[C@H](O)[C@H](O)[C@@H](CO)N21 (some centres undefined) | < 50% | < 50% | 390 µM | 650 µM | 11.4 µM | 25.4 µM | 920 µM | – | – | < 50% | < 50% | < 50% | < 50% | < 50% | < 50% | – | – | – | – | – |
| O=C(CCCCCCC[C@@H](O)[C@H]1N[C@H](CO)[C@@H](O)[C@@H]1O)CCCCO[C@@H]1O[C@H](CO)[C@@H](O)[C@H](O)[C@H]1O | – | – | – | – | – | 0.01 µM | – | – | – | – | – | – | – | – | – | – | – | – | – | – |
| CC(O)CC(O)[C@@H]1CC[C@@H]2[C@H](O)[C@H](O)[C@@H](CO)N21 (some centres undefined) | – | – | 300 µM | 3.6 µM | 5.1 µM | 9.5 µM | 830 µM | – | – | < 50% | < 50% | < 50% | < 50% | < 50% | – | 680 µM | 180 µM | – | – | – |
| CC(O)CC[C@@H]1CC[C@@H]2[C@@H](O)[C@H](O)[C@@H](CO)N12 (some centres undefined) | < 50% | < 50% | – | – | 136 µM | 49 µM | – | – | – | < 50% | < 50% | < 50% | < 50% | < 50% | < 50% | – | – | < 50% | < 50% | < 50% |

From ChEMBL document CHEMBL1151206, “Glycosidase-inhibiting pyrrolidines and pyrrolizidines with a long side chain in Scilla peruviana” (J Nat Prod, 2004)
